Converted amounts (≈) assume the structure as drawn. The source made the active and inactive calls. The calls are words filed in the database; no cut-off is given here.
Tests used:
[1] = T>MIC in Staphylococcus aureus infected neutropenic mouse thigh infection model; assay type: functional, Thigh muscle
Staphylococcus aureus [2] = experiment: Antibacterial activity against Staphylococcus aureus in murine thigh infection model; assay type: functional; conditions: Thigh muscle
Staphylococcus aureus [3] = experiment: Bactericidal activity against Staphylococcus aureus assessed as log reduction in bacterial count; assay type: functional
[4] = Tmax in simulated human serum in in vitro hollow-fiber PK model at 600 mg administered every 24 hrs; assay type: ADME, cell-free; conditions: in vitro hollow-fiber PK model simulating human serum
[5] = Cmax in simulated human serum in in vitro hollow-fiber PK model at 600 mg administered every 24 hrs by HPLC; assay type: ADME, organism-based; design: dose 600 mg; conditions: in vitro hollow-fiber PK model simulating human serum
Staphylococcus aureus [6] = experiment: Antibacterial activity against methicillin-resistant Staphylococcus aureus SMH 32024 after 24 hrs by Etest; assay type: functional; conditions: SMH 32024, 24 h
Staphylococcus aureus [7] = experiment: Bactericidal activity against methicillin-resistant Staphylococcus aureus infected in rabbit at 6 mg/kg of body weight administered every 8 hrs measured after 72 hrs; assay type: functional
[8] = Half life in simulated human serum in in vitro hollow-fiber PK model at 100 mg administered every 12 hrs; assay type: ADME, cell-free; conditions: in vitro hollow-fiber PK model simulating human serum
Outline: (§1)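 Samples were taken at 0, 1, 2, 3, 4, 5, 6, 12 and 24 h. Concentrations were measured by bioassay on Penassay seed agar with Bacillus subtilis as indicator. Triplicate runs.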

Staphylococcus aureus [9] = experiment: Antibacterial activity against methicillin-resistant Staphylococcus aureus SMH 32024 infected in in vitro hollow-fiber model assessed as log reduction in viable bacterial count at 100 mg after 12 hrs; assay type: functional
Staphylococcus aureus [10] = experiment: Antibacterial activity against Staphylococcus aureus SMH 26910 after 24 hrs by Etest; assay type: functional; conditions: SMH 26910, 24 h
Staphylococcus aureus [11] = experiment: Antibacterial activity against Staphylococcus aureus SMH 31236 infected in in vitro hollow-fiber model assessed as log reduction in viable bacterial count at 100 mg after 12 hrs; assay type: functional
Outline: (§2)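 Hollow-fiber model at 37°C in 25% Mueller-Hinton broth with a peripheral-compartment inoculum of 10^6 CFU/ml. […] Samples were taken at 0–24 h and counted on nutrient agar (detection limit 2.0 x 10^2 CFU/ml). Run in triplicate.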

Staphylococcus aureus [12] = experiment: Bactericidal activity against Staphylococcus aureus assessed as reduction log reduction in viable bacterial count at 0.5 to 1 times MIC; assay type: functional
Staphylococcus aureus [13] = experiment: Antibacterial activity against Staphylococcus aureus SMH 31236 after 24 hrs by Etest; assay type: functional; conditions: SMH 31236, 24 h
[14] = T>MIC in Staphylococcus aureus infected rabbit; assay type: functional
Staphylococcus aureus [15] = experiment: Ratio of AUC to MIC in methicillin-resistant Staphylococcus aureus infected in in vitro hollow-fiber PK model at 100 mg after 12 hrs; assay type: functional
Staphylococcus aureus [16] = experiment: Antibacterial activity against methicillin-resistant Staphylococcus aureus SMH 32985 infected in in vitro hollow-fiber model assessed as log reduction in viable bacterial count at 100 mg administered every 12 hrs measured after 24 hrs; assay type: functional
Outline: (§3)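 Hollow-fiber model at 37°C, 25% Mueller-Hinton broth, 10^6 CFU/ml inoculum in the peripheral compartment. […] Viable counts on nutrient agar (detection limit 2.0 x 10^2 CFU/ml). Read-out is log change in count at 24 h versus start. Triplicate.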

Staphylococcus aureus [17] = experiment: Ratio of AUC to MIC in methicillin-resistant Staphylococcus aureus infected in in vitro hollow-fiber PK model at 100 mg after 24 hrs; assay type: functional
Staphylococcus aureus [18] = experiment: Antibacterial activity against Staphylococcus aureus SMH 26910 infected in in vitro hollow-fiber model assessed as log reduction in viable bacterial count at 100 mg after 12 hrs; assay type: functional; outline: as §2
[19] = Tmax in simulated human serum in in vitro hollow-fiber PK model at 100 mg administered every 12 hrs; assay type: ADME, cell-free; conditions: in vitro hollow-fiber PK model simulating human serum; outline: as §1
Staphylococcus aureus [20] = experiment: Antibacterial activity against methicillin-resistant Staphylococcus aureus SMH 32985 infected in in vitro hollow-fiber model assessed as log reduction in viable bacterial count at 100 mg after 12 hrs; assay type: functional
Staphylococcus aureus [21] = experiment: AUBKC (24 hrs) in methicillin-resistant Staphylococcus aureus SMH 31236 infected in in vitro hollow-fiber PK model at 100 mg administered every 12 hrs; assay type: functional
Outline: (§4)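 Peripheral compartment inoculated to 10^6 CFU/ml. Samples at 0–24 h were spiral-plated on nutrient agar (detection limit 2.0 x 10^2 CFU/ml). Area under the bacterial kill curve was taken over 0–24 h. Triplicate runs.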

Staphylococcus aureus [22] = experiment: Antibacterial activity against Staphylococcus aureus SMH 31236 infected in in vitro hollow-fiber model assessed as log reduction in viable bacterial count at 100 mg administered every 12 hrs measured after 24 hrs; assay type: functional; outline: as §2
Staphylococcus aureus [23] = experiment: Antibacterial activity against methicillin-resistant Staphylococcus aureus SMH 32024 infected in in vitro hollow-fiber model assessed as log reduction in viable bacterial count at 100 mg administered every 12 hrs measured after 24 hrs; assay type: functional; outline: as §3
Staphylococcus aureus [24] = experiment: AUBKC (24 hrs) in […] Staphylococcus aureus SMH 26910 infected in in vitro hollow-fiber PK model at 100 mg administered every 12 hrs; assay type: functional; outline: as §4
Staphylococcus aureus [25] = experiment: Ratio of AUC to MIC in methicillin-resistant Staphylococcus aureus infected in in vitro hollow-fiber PK model at 100 mg administered every 12 hrs; assay type: functional
Staphylococcus aureus [26] = experiment: AUBKC (24 hrs) in methicillin-resistant Staphylococcus aureus SMH 32985 infected in in vitro hollow-fiber PK model at 100 mg administered every 12 hrs; assay type: functional; outline: as §4
[27] = Half life in human serum; assay type: ADME, cell-free
Staphylococcus aureus [28] = experiment: Ratio of AUC to MIC in methicillin-resistant Staphylococcus aureus infected in in vitro hollow-fiber PK model at 100 mg after 8 hrs; assay type: functional
[29] = Cmax in simulated human serum in in vitro hollow-fiber PK model at 100 mg administered every 12 hrs; assay type: ADME, organism-based; design: dose 100 mg; conditions: in vitro hollow-fiber PK model simulating human serum; outline: as §1
Staphylococcus aureus [30] = experiment: AUBKC (24 hrs) in methicillin-resistant Staphylococcus aureus SMH 32024 infected in in vitro hollow-fiber PK model at 100 mg administered every 12 hrs; assay type: functional; outline: as §4
Staphylococcus aureus [31] = experiment: Antibacterial activity against methicillin-resistant Staphylococcus aureus SMH 32985 after 24 hrs by Etest; assay type: functional; conditions: SMH 32985, 24 h
Staphylococcus aureus [32] = experiment: Antibacterial activity against Staphylococcus aureus SMH 26910 infected in in vitro hollow-fiber model assessed as log reduction in viable bacterial count at 100 mg administered every 12 hrs measured after 24 hrs; assay type: functional; outline: as §2
[33] = Tmax in simulated human serum in in vitro hollow-fiber PK model at 1 g administered every 12 hrs; assay type: ADME, cell-free; conditions: in vitro hollow-fiber PK model simulating human serum
Outline: (§5)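 Free vancomycin 1 g q12h simulated in a hollow-fiber model at 37°C with 25% Mueller-Hinton broth. […] Dosed into the dosing chamber at 0 and 12 h. Samples were taken at 0, 1, 2, 3, 4, 5, 6, 12 and 24 h, and concentrations measured by fluorescence polarization immunoassay. Triplicate experiments.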

Staphylococcus aureus [34] = experiment: Bactericidal activity against methicillin-resistant Staphylococcus aureus infected in rabbit at 50 mg/kg of body weight administered every 8 hrs measured after 72 hrs; assay type: functional
[35] = Half life in simulated human serum in in vitro hollow-fiber PK model at 1 g administered every 12 hrs; assay type: ADME, cell-free; conditions: in vitro hollow-fiber PK model simulating human serum; outline: as §5
[36] = Cmax in simulated human serum in in vitro hollow-fiber PK model at 1 g administered every 12 hrs by fluorescence polarization immunoassay method; assay type: ADME, organism-based; design: dose 1 g; conditions: in vitro hollow-fiber PK model simulating human serum; outline: as §5
Staphylococcus aureus [37] = experiment: Bactericidal activity against Staphylococcus aureus infected in in vitro hollow-fiber PK model at 200 mg administered every 24 hrs; assay type: functional, organism-based
Staphylococcus aureus [38] = experiment: Bactericidal activity against Staphylococcus aureus assessed as viable bacterial count at 4 times MIC; assay type: functional
Staphylococcus aureus [39] = experiment: Bactericidal activity against Staphylococcus aureus assessed as viable bacterial count at 2 times MIC; assay type: functional
Staphylococcus aureus [40] = experiment: Bactericidal activity against Staphylococcus aureus infected in in vitro hollow-fiber PK model at 200 mg administered every 12 hrs; assay type: functional, organism-based
Staphylococcus aureus [41] = experiment: Bactericidal activity against Staphylococcus aureus infected in in vitro hollow-fiber PK model at 400 mg administered every 24 hrs; assay type: functional, organism-based
Staphylococcus aureus [42] = experiment: Bactericidal activity against Staphylococcus aureus infected in in vitro hollow-fiber PK model at 100 mg administered every 12 hrs; assay type: functional, organism-based

Compound: CN(C)c1cc(NC(=O)CNC(C)(C)C)c(O)c2c1C[C@H]1C[C@H]3[C@H](N(C)C)C(O)=C(C(N)=O)C(=O)[C@@]3(O)C(O)=C1C2=O [TIGECYCLINE]
- fT>MIC [1]: >50%
- MIC (Staphylococcus aureus [2]): 0.125 µg/mL (≈ 0.213 µM)
- Activity (Staphylococcus aureus [3]): Active
- Log reduction in bacterial count (Staphylococcus aureus [3]): 2

Compound: CO[C@H]1/C=C/O[C@@]2(C)Oc3c(C)c(O)c4c(O)c(c(/C=N/N5CCN(C)CC5)c(O)c4c3C2=O)NC(=O)/C(C)=C\C=C\[C@H](C)[C@H](O)[C@@H](C)[C@@H](O)[C@@H](C)[C@H](OC(C)=O)[C@@H]1C [RIFAMPIN]
- Tmax [4]: 1.2 h
- Cmax [5]: 2000 ng/mL

Compound: CN(C)c1ccc(O)c2c1C[C@H]1C[C@H]3[C@H](N(C)C)C(O)=C(C(N)=O)C(=O)[C@@]3(O)C(O)=C1C2=O [MINOCYCLINE]
- MIC (Staphylococcus aureus [6]): 0.19 µg/mL (≈ 0.415 µM)
- log10 CFU/g (Staphylococcus aureus [7]): 5.3 log10 CFU/g
- half-life [8]: 12 h
- FC (Staphylococcus aureus [9]): 0.8
- MIC (Staphylococcus aureus [10]): 0.06 µg/mL (≈ 0.131 µM)
- FC (Staphylococcus aureus [11]): 1.6
- FC (Staphylococcus aureus [12]): 1.5
- MIC (Staphylococcus aureus [13]): 0.75 µg/mL (≈ 1.64 µM)
- fT>MIC [14]: 100%
- RatioAUC/MIC (Staphylococcus aureus [15]): 2.1
- FC (Staphylococcus aureus [16]): 0.8
- RatioAUC/MIC (Staphylococcus aureus [17]): 1.6
- FC (Staphylococcus aureus [18]): 1.9
- Tmax [19]: 2.3 h
- FC (Staphylococcus aureus [20]): 0.5
- fold change (FC) (Staphylococcus aureus [21]): 98.4
- FC (Staphylococcus aureus [22]): 0.1
- FC (Staphylococcus aureus [23]): 0.2
- fold change (FC) (Staphylococcus aureus [24]): 77.6
- RatioAUC/MIC (Staphylococcus aureus [25]): 200
- fold change (FC) (Staphylococcus aureus [26]): 79.7
- half-life [27]: 12 h
- RatioAUC/MIC (Staphylococcus aureus [28]): 1.7
- Cmax [29]: 600 ng/mL
- fold change (FC) (Staphylococcus aureus [30]): 77.2
- MIC (Staphylococcus aureus [31]): 0.04 µg/mL (≈ 0.0874 µM)
- Log reduction in bacterial count (Staphylococcus aureus [3]): 1.5
- FC (Staphylococcus aureus [32]): 1.4

Compound: CN[C@H](CC(C)C)C(=O)N[C@H]1C(=O)N[C@@H](CC(N)=O)C(=O)N[C@H]2C(=O)N[C@H]3C(=O)N[C@H](C(=O)N[C@H](C(=O)O)c4cc(O)cc(O)c4-c4cc3ccc4O)[C@H](O)c3ccc(c(Cl)c3)Oc3cc2cc(c3O[C@@H]2O[C@H](CO)[C@@H](O)[C@H](O)[C@H]2O[C@H]2C[C@](C)(N)[C@H](O)[C@H](C)O2)Oc2ccc(cc2Cl)[C@H]1O [VANCOMYCIN]
- MIC (Staphylococcus aureus [6]): 1.5 µg/mL (≈ 1.04 µM)
- Tmax [33]: 1 h
- MIC (Staphylococcus aureus [10]): 1.5 µg/mL (≈ 1.04 µM)
- log10 CFU/g (Staphylococcus aureus [34]): 4.8 log10 CFU/g
- half-life [35]: 6 h
- Cmax [36]: 15000 ng/mL
- MIC (Staphylococcus aureus [31]): 1.5 µg/mL (≈ 1.04 µM)

Compound: C[C@H]1c2cccc(O)c2C(=O)C2=C(O)[C@]3(O)C(=O)C(C(N)=O)=C(O)[C@@H](N(C)C)[C@@H]3[C@@H](O)[C@@H]21.O [DOXYCYCLINE]
- Activity (Staphylococcus aureus [37]): Active
- fold change (FC) (Staphylococcus aureus [38]): 0.5
- fold change (FC) (Staphylococcus aureus [39]): 0.5
- Activity (Staphylococcus aureus [40]): Active
- Activity (Staphylococcus aureus [41]): Active
- Activity (Staphylococcus aureus [3]): Active
- Activity (Staphylococcus aureus [42]): Active
